Measured values as given in ChEMBL document CHEMBL5550111, “Design, synthesis and biological evaluation of aryloxy thiophosphoramidate triesters of anticancer nucleoside analogues” (Bioorg Med Chem, 2024).

What was measured:
BXPC-3 [1] = experiment: Cytotoxicity against human BXPC-3 cells assessed as inhibition of cell viability incubated for 72 hrs by MTS assay; format: functional, cell-based; conditions: BXPC-3, 72 h
Procedure, shortened: (§1)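 Cells seeded at 0.5 to 100 × 10^3 per well the day before treatment, then exposed for 72 h to 9 serial concentrations (3.16-fold dilutions, top 198 μM), in duplicate. MTS added for a final 4 h at 37 °C and absorbance read. IC50 is the concentration giving 50% loss of viability. MI% is the maximum inhibition over the tested range.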

A2780 [2] = experiment: Cytotoxicity against human A2780 cells assessed as maximum inhibition of cell viability upto 198 uM incubated for 72 hrs by MTS assay relative to control; format: functional; conditions: up to 198 µM
Procedure, shortened: (§2)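 Cells seeded at 0.5 to 100 × 10^3 per well the day before drug addition, then exposed to compound for 72 h. MTS added afterwards, with a further 4 h at 37 °C, and absorbance read. Tested in duplicate at 9 serial 3.16-fold dilutions, top concentration 198 μM. MI% is the maximum inhibition of viability across the tested range.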

RT112/84 [3] = experiment: Cytotoxicity against human RT112/84 cells assessed as maximum inhibition of cell viability upto 198 uM incubated for 72 hrs by MTS assay relative to control; format: functional; conditions: up to 198 µM; procedure, shortened: as §2
PANC-1 [4] = experiment: Cytotoxicity against human PANC-1 cells assessed as maximum inhibition of cell viability upto 198 uM incubated for 72 hrs by MTS assay relative to control; format: functional; conditions: up to 198 µM; procedure, shortened: as §2
RT112/84 [5] = experiment: Cytotoxicity against human RT112/84 cells assessed as inhibition of cell viability incubated for 72 hrs by MTS assay; format: functional, cell-based; conditions: RT112/84, 72 h; procedure, shortened: as §1
A2780 [6] = experiment: Cytotoxicity against human A2780 cells assessed as inhibition of cell viability incubated for 72 hrs by MTS assay; format: functional, cell-based; conditions: A2780, 72 h; procedure, shortened: as §1
MDA-MB-231 [7] = experiment: Cytotoxicity against human MDA-MB-231 cells assessed as maximum inhibition of cell viability upto 198 uM incubated for 72 hrs by MTS assay relative to control; format: functional; conditions: up to 198 µM; procedure, shortened: as §2
OVCAR-3 [8] = experiment: Cytotoxicity against human OVCAR-3 cells assessed as inhibition of cell viability incubated for 72 hrs by MTS assay; format: functional, cell-based; conditions: OVCAR-3, 72 h; procedure, shortened: as §1
PC-3 [9] = experiment: Cytotoxicity against human PC-3 cells assessed as inhibition of cell viability incubated for 72 hrs by MTS assay; format: functional, cell-based; conditions: PC-3, 72 h; procedure, shortened: as §1
SK-MES-1 [10] = experiment: Cytotoxicity against human SK-MES-1 cells assessed as maximum inhibition of cell viability upto 198 uM incubated for 72 hrs by MTS assay relative to control; format: functional; conditions: up to 198 µM; procedure, shortened: as §2
MIA PaCa-2 [11] = experiment: Cytotoxicity against human MIA PaCa-2 cells assessed as inhibition of cell viability incubated for 72 hrs by MTS assay; format: functional, cell-based; conditions: MIA PaCa-2, 72 h; procedure, shortened: as §1
HepG2 [12] = experiment: Cytotoxicity against human HepG2 cells assessed as maximum inhibition of cell viability upto 198 uM incubated for 72 hrs by MTS assay relative to control; format: functional; conditions: up to 198 µM; procedure, shortened: as §2
[13] = Cytotoxicity against human T24/83 cells assessed as inhibition of cell viability incubated for 72 hrs by MTS assay; format: functional, cell-based; conditions: T24/83, 72 h; procedure, shortened: as §1
HT-29 [14] = experiment: Cytotoxicity against human HT-29 cells assessed as inhibition of cell viability incubated for 72 hrs by MTS assay; format: functional, cell-based; conditions: HT-29, 72 h; procedure, shortened: as §1
BXPC-3 [15] = experiment: Cytotoxicity against human BXPC-3 cells assessed as maximum inhibition of cell viability upto 198 uM incubated for 72 hrs by MTS assay relative to control; format: functional; conditions: up to 198 µM; procedure, shortened: as §2
PANC-1 [16] = experiment: Cytotoxicity against human PANC-1 cells assessed as inhibition of cell viability incubated for 72 hrs by MTS assay; format: functional, cell-based; conditions: PANC-1, 72 h; procedure, shortened: as §1
SK-MES-1 [17] = experiment: Cytotoxicity against human SK-MES-1 cells assessed as inhibition of cell viability incubated for 72 hrs by MTS assay; format: functional, cell-based; conditions: SK-MES-1, 72 h; procedure, shortened: as §1
OVCAR-3 [18] = experiment: Cytotoxicity against human OVCAR-3 cells assessed as maximum inhibition of cell viability upto 198 uM incubated for 72 hrs by MTS assay relative to control; format: functional; conditions: up to 198 µM; procedure, shortened: as §2
MIA PaCa-2 [19] = experiment: Cytotoxicity against human MIA PaCa-2 cells assessed as maximum inhibition of cell viability upto 198 uM incubated for 72 hrs by MTS assay relative to control; format: functional; conditions: up to 198 µM; procedure, shortened: as §2
COLO 205 [20] = experiment: Cytotoxicity against human COLO 205 cells assessed as inhibition of cell viability incubated for 72 hrs by MTS assay; format: functional, cell-based; conditions: COLO 205, 72 h; procedure, shortened: as §1
PC-3 [21] = experiment: Cytotoxicity against human PC-3 cells assessed as maximum inhibition of cell viability upto 198 uM incubated for 72 hrs by MTS assay relative to control; format: functional; conditions: up to 198 µM; procedure, shortened: as §2
HepG2 [22] = experiment: Cytotoxicity against human HepG2 cells assessed as inhibition of cell viability incubated for 72 hrs by MTS assay; format: functional, cell-based; conditions: HepG2, 72 h; procedure, shortened: as §1
MDA-MB-231 [23] = experiment: Cytotoxicity against human MDA-MB-231 cells assessed as inhibition of cell viability incubated for 72 hrs by MTS assay; format: functional, cell-based; conditions: MDA-MB-231, 72 h; procedure, shortened: as §1
HT-29 [24] = experiment: Cytotoxicity against human HT-29 cells assessed as maximum inhibition of cell viability upto 198 uM incubated for 72 hrs by MTS assay relative to control; format: functional; conditions: up to 198 µM; procedure, shortened: as §2
COLO 205 [25] = experiment: Cytotoxicity against human COLO 205 cells assessed as maximum inhibition of cell viability upto 198 uM incubated for 72 hrs by MTS assay relative to control; format: functional; conditions: up to 198 µM; procedure, shortened: as §2

C[C@H](NP(=O)(OC[C@H]1O[C@@H](n2ccc(N)nc2=O)C(F)(F)[C@@H]1O)Oc1ccccc1)C(=O)OCc1ccccc1 (stereo not given in full) [FOSGEMCITABINE PALABENAMIDE]
IC50 (BXPC-3 [1]): 330 nM
Imax (A2780 [2]): 76%
Imax (RT112/84 [3]): 79%
Imax (PANC-1 [4]): 45%
IC50 (RT112/84 [5]): 110 nM
IC50 (A2780 [6]): 270 nM
Imax (MDA-MB-231 [7]): 71%
IC50 (OVCAR-3 [8]): 119000 nM
IC50 (PC-3 [9]): 1090 nM
Imax (SK-MES-1 [10]): 79%
IC50 (MIA PaCa-2 [11]): 120 nM
Imax (HepG2 [12]): 57%
IC50 [13]: 50 nM
IC50 (HT-29 [14]): 480 nM
Imax (BXPC-3 [15]): 64%
IC50 (PANC-1 [16]): 3960 nM
IC50 (SK-MES-1 [17]): 110 nM
Imax (OVCAR-3 [18]): 16%
Imax (MIA PaCa-2 [19]): 69%
IC50 (COLO 205 [20]): 1820 nM
Imax (PC-3 [21]): 65%
IC50 (HepG2 [22]): 1160 nM
IC50 (MDA-MB-231 [23]): 1000 nM
Imax (HT-29 [24]): 64%
Imax (COLO 205 [25]): 72%
